Results on four compounds are retold here after ChEMBL document CHEMBL4219235, “Novel fatty acid chain modified GLP-1 derivatives with prolonged in vivo glucose-lowering ability and balanced glucoregulatory activity” (Bioorg Med Chem, 2018).

One data set deals with Albumin (Homo sapiens, UniProt P02768). Nature of the data set: Binding affinity to human serum albumin after 3 hrs by LC-MS/MS analysis. Set-up: concentration or dose not given beside the values. Put shortly:
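HSA was coupled to NHS-activated Sepharose (6–7 mg HSA/mL wet resin); an inactivated albumin-free resin served as control. Peptide (100 µg/mL in PBS) was incubated with each resin for 3 h at 25 °C. After centrifugation, unbound peptide in the supernatant was quantified by LC-MS/MS.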

The target of data set [1] is Glucagon-like peptide 1 receptor (Homo sapiens, UniProt P43220). Nature of the data set: Agonist activity at recombinant human GLP1 receptor expressed in HEK293 cells assessed as cAMP accumulation by TR-FRET assay. The data set is classed as functional, cell-based.
Chain of Glucagon-like peptide 1 receptor (P43220 whole entry): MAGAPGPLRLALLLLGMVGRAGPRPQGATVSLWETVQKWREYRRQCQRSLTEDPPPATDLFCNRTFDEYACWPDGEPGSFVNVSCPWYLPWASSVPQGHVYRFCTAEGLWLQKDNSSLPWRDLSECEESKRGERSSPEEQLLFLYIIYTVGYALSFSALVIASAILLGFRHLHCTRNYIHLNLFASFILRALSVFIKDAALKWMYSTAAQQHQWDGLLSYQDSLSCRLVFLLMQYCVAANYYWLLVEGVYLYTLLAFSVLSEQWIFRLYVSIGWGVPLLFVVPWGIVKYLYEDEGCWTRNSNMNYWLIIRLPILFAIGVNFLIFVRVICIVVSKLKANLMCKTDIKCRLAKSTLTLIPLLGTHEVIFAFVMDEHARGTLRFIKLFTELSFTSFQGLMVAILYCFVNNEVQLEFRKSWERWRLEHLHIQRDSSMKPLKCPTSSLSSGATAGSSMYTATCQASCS

Chain of Albumin (P02768 whole entry): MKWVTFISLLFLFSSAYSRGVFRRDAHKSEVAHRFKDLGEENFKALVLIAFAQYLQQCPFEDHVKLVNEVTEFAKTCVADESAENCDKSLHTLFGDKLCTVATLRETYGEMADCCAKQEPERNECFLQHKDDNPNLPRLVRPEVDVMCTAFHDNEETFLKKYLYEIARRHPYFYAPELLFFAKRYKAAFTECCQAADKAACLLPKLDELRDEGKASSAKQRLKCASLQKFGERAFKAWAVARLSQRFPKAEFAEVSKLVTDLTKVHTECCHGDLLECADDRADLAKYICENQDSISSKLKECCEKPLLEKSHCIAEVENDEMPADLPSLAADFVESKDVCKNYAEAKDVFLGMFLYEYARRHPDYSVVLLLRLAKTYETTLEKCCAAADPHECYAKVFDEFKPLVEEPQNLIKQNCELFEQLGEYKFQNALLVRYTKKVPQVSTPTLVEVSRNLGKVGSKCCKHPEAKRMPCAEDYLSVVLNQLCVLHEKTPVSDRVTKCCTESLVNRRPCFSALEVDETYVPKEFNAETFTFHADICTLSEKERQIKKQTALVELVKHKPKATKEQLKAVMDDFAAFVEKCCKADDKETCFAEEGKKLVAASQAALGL

In the case of `CC[C@H](C)[C@H](NC(=O)[C@H](Cc1ccccc1)NC(=O)[C@H](CCC(=O)O)NC(=O)[C@H](CCCCN)NC(=O)[C@H](C)NC(=O)[C@H](C)NC(=O)[C@H](CCC(N)=O)NC(=O)CNC(=O)[C@H](CCC(=O)O)NC(=O)[C@H](CC(C)C)NC(=O)[C@H](Cc1ccc(O)cc1)NC(=O)[C@H](CO)NC(=O)[C@H](CSC1CC(=O)N(CCCCCCCCCCCC(=O)O)C1=O)NC(=O)[C@@H](NC(=O)[C@H](CC(=O)O)NC(=O)[C@H](CO)NC(=O)[C@@H](NC(=O)[C@H](Cc1ccccc1)NC(=O)[C@@H](NC(=O)CNC(=O)[C@H](CCC(=O)O)NC(=O)CNC(=O)[C@@H](N)Cc1cnc[nH]1)[C@@H](C)O)[C@@H](C)O)C(C)C)C(=O)N[C@@H](C)C(=O)N[C@@H](Cc1c[nH]c2ccccc12)C(=O)N[C@@H](CC(C)C)C(=O)N[C@H](C(=O)N[C@@H](CCCCN)C(=O)NCC(=O)N[C@@H](CCCNC(=N)N)C(N)=O)C(C)C` (stereo partly drawn), the Activity on Albumin was 65.1%. Also, the EC50 in data set [1] is 26.3 pM.

In turn, `CC[C@H](C)[C@H](NC(=O)[C@H](Cc1ccccc1)NC(=O)[C@H](CCC(=O)O)NC(=O)[C@H](CCCCN)NC(=O)[C@H](C)NC(=O)[C@H](C)NC(=O)[C@H](CCC(N)=O)NC(=O)CNC(=O)[C@H](CCC(=O)O)NC(=O)[C@H](CC(C)C)NC(=O)[C@H](Cc1ccc(O)cc1)NC(=O)[C@H](CO)NC(=O)[C@H](CSC1CC(=O)N(CCC(=O)O)C1=O)NC(=O)[C@@H](NC(=O)[C@H](CC(=O)O)NC(=O)[C@H](CO)NC(=O)[C@@H](NC(=O)[C@H](Cc1ccccc1)NC(=O)[C@@H](NC(=O)CNC(=O)[C@H](CCC(=O)O)NC(=O)CNC(=O)[C@@H](N)Cc1cnc[nH]1)[C@@H](C)O)[C@@H](C)O)C(C)C)C(=O)N[C@@H](C)C(=O)N[C@@H](Cc1c[nH]c2ccccc12)C(=O)N[C@@H](CC(C)C)C(=O)N[C@H](C(=O)N[C@@H](CCCCN)C(=O)NCC(=O)N[C@@H](CCCNC(=N)N)C(N)=O)C(C)C` (stereo partly drawn) yielded an Activity on Albumin of 28.5%. Besides, the EC50 in data set [1] amounted to 5.6 pM.

`CC[C@H](C)[C@H](NC(=O)[C@H](Cc1ccccc1)NC(=O)[C@H](CCC(=O)O)NC(=O)[C@H](CCCCN)NC(=O)[C@H](C)NC(=O)[C@H](C)NC(=O)[C@H](CCC(N)=O)NC(=O)CNC(=O)[C@H](CCC(=O)O)NC(=O)[C@H](CC(C)C)NC(=O)[C@H](Cc1ccc(O)cc1)NC(=O)[C@H](CO)NC(=O)[C@H](CSC1CC(=O)N(CCCCCC(=O)O)C1=O)NC(=O)[C@@H](NC(=O)[C@H](CC(=O)O)NC(=O)[C@H](CO)NC(=O)[C@@H](NC(=O)[C@H](Cc1ccccc1)NC(=O)[C@@H](NC(=O)CNC(=O)[C@H](CCC(=O)O)NC(=O)CNC(=O)[C@@H](N)Cc1cnc[nH]1)[C@@H](C)O)[C@@H](C)O)C(C)C)C(=O)N[C@@H](C)C(=O)N[C@@H](Cc1c[nH]c2ccccc12)C(=O)N[C@@H](CC(C)C)C(=O)N[C@H](C(=O)N[C@@H](CCCCN)C(=O)NCC(=O)N[C@@H](CCCNC(=N)N)C(N)=O)C(C)C` (stereo partly drawn) came in with an Activity on Albumin of 37.4%. Besides, the EC50 in data set [1] was found to be 14.3 pM.

`CC[C@H](C)[C@H](NC(=O)[C@H](Cc1ccccc1)NC(=O)[C@H](CCC(=O)O)NC(=O)[C@H](CCCCN)NC(=O)[C@H](C)NC(=O)[C@H](C)NC(=O)[C@H](CCC(N)=O)NC(=O)CNC(=O)[C@H](CCC(=O)O)NC(=O)[C@H](CC(C)C)NC(=O)[C@H](Cc1ccc(O)cc1)NC(=O)[C@H](CO)NC(=O)[C@H](CO)NC(=O)[C@@H](NC(=O)[C@H](CC(=O)O)NC(=O)[C@H](CO)NC(=O)[C@@H](NC(=O)[C@H](Cc1ccccc1)NC(=O)[C@@H](NC(=O)CNC(=O)[C@H](CCC(=O)O)NC(=O)CNC(=O)[C@@H](N)Cc1cnc[nH]1)[C@@H](C)O)[C@@H](C)O)C(C)C)C(=O)N[C@@H](C)C(=O)N[C@@H](Cc1c[nH]c2ccccc12)C(=O)N[C@@H](CC(C)C)C(=O)N[C@H](C(=O)N[C@@H](CCCCN)C(=O)NCC(=O)N[C@@H](CCCNC(=N)N)C(=O)N[C@@H](CSC1CC(=O)N(CCCCCC(=O)O)C1=O)C(N)=O)C(C)C` (stereo partly drawn) came in with an Activity on Albumin of 34.1%. The EC50 in data set [1] was found to be 9.3 pM.
